Publication PMC2847577 (Molecular cell, 2009)
Numbering of substitutions follows the chain as printed. In names and notes the source's numbering stands. Like-named read-outs stand apart in the source and are kept apart here. One block for each molecule: values may come before it. No end group written: not given here.

Tests used:
Puc^93-107 (Drosophila) = experiment: SPR
SPOP^MATH [1] = target: SPOP^MATH (Homo sapiens, UniProt O43791); experiment: Surface Plasmon Resonance; assay type: binding; conditions: Surface Plasmon Resonance (BIACORE), wildtype SPOP^MATH
In short: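 SPOP MATH domain expressed in E. coli BL21(DE3) GOLD as a GST fusion and purified by affinity, ion-exchange and gel-filtration chromatography. Binding of substrate-derived SPOP-binding-consensus peptides was measured by surface plasmon resonance on a BIACORE3000, and binding constants were reported.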

Puc^1-390 (Drosophila) [2] = experiment: AUC
Puc^1-390 (Drosophila) [3] = experiment: AUC; remark: listed apart in the source
Cul3^NTD = Cul3^NTD (UniProt Q13618 1-384); experiment: AUC
SPOP^MATH [4] = target: SPOP^MATH (human, UniProt O43791 28-166); experiment: crystal structure
crystal structure = target: the molecule itself; experiment: crystal structure
AUC = target: the molecule itself; experiment: AUC

Chain of Cul3^NTD (Q13618 1-384): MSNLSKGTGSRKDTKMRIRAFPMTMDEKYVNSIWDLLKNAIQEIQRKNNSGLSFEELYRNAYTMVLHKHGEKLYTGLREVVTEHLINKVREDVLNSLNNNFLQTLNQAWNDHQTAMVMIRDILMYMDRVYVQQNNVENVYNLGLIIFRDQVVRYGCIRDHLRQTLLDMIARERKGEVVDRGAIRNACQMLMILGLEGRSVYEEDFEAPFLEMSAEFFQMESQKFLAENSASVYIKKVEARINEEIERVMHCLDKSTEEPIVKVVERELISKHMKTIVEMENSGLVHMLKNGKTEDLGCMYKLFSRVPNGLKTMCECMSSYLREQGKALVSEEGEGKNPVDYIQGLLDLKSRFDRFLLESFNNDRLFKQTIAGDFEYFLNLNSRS

binding to SPOP^MATH (result in words) (SPOP^MATH [1]): negligible binding
Molecule: DSTTEGTPADGFTVL [MacroH2A pep2]

binding to SPOP^MATH (result in words) (SPOP^MATH [1]): sufficient for binding
Molecule: MacroH2A^166-179: Synthetic peptide for the MacroH2A SPOP-binding region, residues 166-179 (KAASADSTTEGTPAD)

stoichiometry N (Cul3^NTD): 1 SPOP per Cul3 (2:2)
B1: SPOP^BTB (domain or fragment, human, UniProt O43791 173-297, looked up)
chain: QNTMNMVKVPECRLADELGGLWENSRFTDCCLCVAGQEFQAHKAILAARSPVFSAMFEHEMEESKKNRVEINDVEPEVFKEMMCFIYTGKAPNLDKMADDLLAAADKYALERLKVMCEDALCSNL

stoichiometry N (Cul3^NTD): 1 SPOP per Cul3 (1:1)
B5: SPOP^BTB+ L186D, L190D, L193D, I217K (domain or fragment, human, UniProt O43791 172-329, looked up)
chain: GQNTMNMVKVPECRDADEDGGDWENSRFTDCCLCVAGQEFQAHKAKLAARSPVFSAMFEHEMEESKKNRVEINDVEPEVFKEMMCFIYTGKAPNLDKMADDLLAAADKYALERLKVMCEDALCSNLSVENAAEILILADLHSADQLKTQAVDFINYHA

The remaining lines, values behind:

Molecule: SPOP^MATH (from UniProt O43791 28-166) (domain or fragment)
Kd (Puc^93-107 (Drosophila)): 4 µM

Molecule: SPOP^MATH-BTB+ (from UniProt O43791 28-329) (domain or fragment)
stoichiometry N (Puc^1-390 (Drosophila) [2]): 2 SPOP per Puc | stoichiometry N (Puc^1-390 (Drosophila) [3]): 2 SPOP per Puc

Molecule: Ac-LACDEVTSTTSSSTA (N-terminus assumed) [Puc^93-107]
binding to SPOP^MATH (result in words) (SPOP^MATH [1]): sufficient for binding

B2: MacroH2A_pep1 (peptide)
peptide: KAASADSTTEGTPAD
binding result (SPOP^MATH [4]): binds

B3: Gig^1-258 (domain or fragment, human, UniProt Q9H2C0 1-258, looked up)
chain: MAEGSAVSDPQHAARLLRALSSFREESRFCDAHLVLDGEEIPVQKNILAAASPYIRTKLNYNPPKDDGSTYKIELEGISVMVMREILDYIFSGQIRLNEDTIQDVVQAADLLLLTDLKTLCCEFLEGCIAAENCIGIRDFALHYCLHHVHYLATEYLETHFRDVSSTEEFLELSPQKLKEVISLEKLNVGNERYVFEAVIRWIAHDTEIRKVHMKDVMSALWVSGLDSSYLREQMLNEPLVREIVKECSNIPLSQPQQ
modifications: selenomethionines (structure phased by SAD)
binding result (crystal structure): binds

B4: SPOP^BTB+ (domain or fragment, human, UniProt O43791 172-329, looked up)
chain: B5 chain with D15L, D19L, D22L, K46I
stoichiometry N (Cul3^NTD): 1 SPOP per Cul3 (2:2) | binding result (crystal structure): binds

B6: Ci SBC2 peptide (peptide)
peptide: NTLFPDVSSSTH
binding result (SPOP^MATH [4]): binds

B7: SPOP^MATH-BTB+ (domain or fragment, human, UniProt O43791 28-329, looked up)
chain: KVVKFSYMWTINNFSFCREEMGEVIKSSTFSSGANDKLKWCLRVNPKGLDEESKDYLSLYLLLVSCPKSEVRAKFKFSILNAKGEETKAMESQRAYRFVQGKDWGFKKFIRRDFLLDEANGLLPDDKLTLFCEVSVVQDSVNISGQNTMNMVKVPECRLADELGGLWENSRFTDCCLCVAGQEFQAHKAILAARSPVFSAMFEHEMEESKKNRVEINDVEPEVFKEMMCFIYTGKAPNLDKMADDLLAAADKYALERLKVMCEDALCSNLSVENAAEILILADLHSADQLKTQAVDFINYHA
binding result (AUC): binds

B8: Puc SBC1_pep1 (peptide)
peptide: DEVTSTTSSS
binding result (SPOP^MATH [4]): binds
